Active and inactive are the calls of the source. No cut-off for these calls is given here.

These results are taken from ChEMBL document CHEMBL2331319, “Development of N-Hydroxycinnamamide-Based Histone Deacetylase Inhibitors with Indole-Containing Cap Group” (ACS Med Chem Lett, 2013).

For one series, the target named is Histone deacetylase. Briefly: Inhibition of HDAC in human HeLa cell nuclear extract using Boc-Lys(acetyl)-AMC as substrate preincubated with enzyme for 5 mins prior to substrate addition measured after 30 mins by fluorescence assay. It counts as protein assay.
The subject of series [1] is Mus musculus. The experiment in a line: Toxicity in athymic nude mouse xenografted with human U937 cells assessed as spleen injury at 60 mg/kg/day, po administered 10 days after tumor inoculation for 3 weeks. Details: route oral. It counts as organism-based, U-937. Conditions: in vivo.
Series [2] deals with Mus musculus. The experiment in a line: Toxicity in athymic nude mouse xenografted with human U937 cells assessed as liver injury at 60 mg/kg/day, po administered 10 days after tumor inoculation for 3 weeks. It counts as organism-based, U-937. Also noted: route oral. As to conditions: in vivo. A general note: Xenograft models place foreign cells or tissue in a host animal.
In series [3] the test system is Mus musculus. The experiment in a line: Toxicity in athymic nude mouse xenografted with human U937 cells assessed as body weight loss at 60 mg/kg/day, po administered 10 days after tumor inoculation for 3 weeks. The format is organism-based, U-937. Details: route oral. As to conditions: in vivo.
Series [4] has as its system U-937. Briefly: Antitumor activity against human U937 cells xenografted in athymic nude mouse assessed as T/C ratio at 60 mg/kg/day, po administered 10 days after tumor inoculation for 3 weeks. The format is functional. The gist of the method: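 U937 cells implanted in nude mice, seven per group; oral dosing with a positive-control group run alongside. Tumour growth was followed as a growth curve, data given as mean ± SD; efficacy was expressed as tumour growth inhibition and relative increment ratio.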

The test system of series [5] is U-937. The experiment in a line: Antitumor activity against human U937 cells xenografted in athymic nude mouse assessed as tumor growth inhibition at 60 mg/kg/day, po administered 10 days after tumor inoculation for 3 weeks measured every three days by vernier caliper. It counts as functional. As to conditions: read-out: TGI. The gist of the method: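 U937 xenografts in nude mice, seven per group, with oral dosing and a reference agent as positive control. Tumour growth was followed as a growth curve, and the data are given as mean ± SD.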

The test system of another series is HCT-116. Briefly: Inhibition of human HCT116 cell proliferation after 48 hrs by MTT assay. The format is functional, cell-based. Conditions: HCT-116, 48 h.
Series [6] deals with MDA-MB-231. The experiment in a line: cells. It counts as functional, cell-based. Conditions: Homo sapiens, MDA-MB-231, 48 h.
In a further series the test system is A549. The experiment in a line: Inhibition of human A549 cell proliferation after 48 hrs by MTT assay. As to conditions: A549, 48 h. It counts as functional, cell-based.
Series [7] in a line: Inhibition of human ES2 cell proliferation after 48 hrs by MTT assay. It counts as functional, cell-based. As to conditions: ES-2, 48 h.
A further series concerns PC-3. Briefly: Inhibition of human PC3 cell proliferation after 48 hrs by MTT assay. The format is functional, cell-based. As to conditions: PC-3, 48 h.
Series [8] has as its system MDA-MB-231. The experiment in a line: Increase in histone H4 acetylation in human MDA-MB-231 cells at 1 uM after 3 to 24 hrs by Western blot analysis. It counts as functional, cell-based. The procedure, abridged: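 MDA-MB-231 cells were exposed at 1 μM for 3 h and 24 h. Lysates were immunoblotted for acetylated histone H4, with β-actin as the loading control.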
A general note: Immunoblotting shows a protein as a band on a membrane.

For series [9], the system named is U-937. Briefly: Inhibition of human U937 cell proliferation after 48 hrs by MTT assay. The format is functional, cell-based. Conditions: U-937, 48 h. In general terms: Tetrazolium assays rely on reduction of a dye to a coloured formazan, in cell work by metabolically active cells.
Series [10] relates to U-937. Briefly: Antitumor activity against human U937 cells xenografted in athymic nude mouse assessed as T/C ratio at 20 mg/kg/day, po administered 10 days after tumor inoculation for 3 weeks. It counts as functional.
Series [11] deals with U-937. The experiment in a line: Antitumor activity against human U937 cells xenografted in athymic nude mouse assessed as tumor growth inhibition at 20 mg/kg/day, po administered 10 days after tumor inoculation for 3 weeks measured every three days by vernier caliper. It counts as functional. Conditions: read-out: TGI. The gist of the method:
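U937 xenografts in nude mice, seven mice per group. Tamibarotene served as the positive control. Growth curves of the implanted tumours were followed over the treatment period and reported as mean ± SD.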

As a reminder, the IC50 is the concentration that gives 50% inhibition. `COc1cc(/C=C/C(=O)NO)ccc1OC[C@H](Cc1c[nH]c2ccccc12)NC(=O)c1ccc(NC(=O)OC(C)(C)C)cc1`: on Histone deacetylase, the IC50 is 0.73 µM.

The compound `COc1cc(/C=C/C(=O)NO)ccc1OC[C@H](Cc1c[nH]c2ccccc12)NC(=O)[C@H](CCCCNC(=O)OC(C)(C)C)NC(=O)OC(C)(C)C` showed an IC50 against Histone deacetylase of 1.17 µM.

`COc1cc(/C=C/C(=O)NO)ccc1OC[C@@H](N)Cc1c[nH]c2ccccc12.Cl` displayed an IC50 against Histone deacetylase of 2.91 µM.

For the compound `COc1cc(/C=C/C(=O)NO)ccc1OC[C@H](Cc1c[nH]c2ccccc12)NS(=O)(=O)c1c(C(C)C)cc(C(C)C)cc1C(C)C`, the IC50 result in the series on Histone deacetylase is “ND(Insoluble)”.

For the compound `CCCC(CCC)C(=O)N[C@H](COc1ccc(/C=C/C(=O)NO)cc1OC)Cc1c[nH]c2ccccc12`, the Activity result is on record as “Non-toxic” with Mus musculus [1], “Non-toxic” in the series on Mus musculus [2], “Non-toxic” in the series on Mus musculus [3] and 42% in the series on U-937 [4]. Further, the inhibition in vivo at 60 mg/kg/day with U-937 [5] turned out to be 53%. Also, the concentration for half-maximal inhibition (IC50) in the series on HCT-116 worked out at 5.5 µM; with MDA-MB-231 [6] it was 3.1 µM; with A549, 4.4 µM; in [7] it was 5.4 µM; in the series on PC-3, 3.7 µM; in the series on U-937 [9] it was 1.8 µM. Besides, in the series with MDA-MB-231 [8], the result was Active.

In the case of `COc1cc(/C=C/C(=O)NO)ccc1OC[C@H](Cc1c[nH]c2ccccc12)NC(=O)[C@@H](NC(=O)OC(C)(C)C)[C@@H](C)O`, the half-maximal inhibitory concentration (IC50) on Histone deacetylase amounted to 0.18 µM; in the series with HCT-116, 2.4 µM; with MDA-MB-231 [6], 7.2 µM; in the series on A549 it was 7 µM; in [7], 8.9 µM; in the series on PC-3, 5.4 µM. In addition, 2.7 µM corresponded to half-maximal inhibition with U-937 [9] (IC50).

On to `COc1cc(/C=C/C(=O)NO)ccc1OC[C@H](Cc1c[nH]c2ccccc12)NC(=O)[C@H](Cc1c[nH]c2ccccc12)NC(=O)OC(C)(C)C`, for which the IC50 against Histone deacetylase stood at 0.49 µM.

`COc1cc(/C=C/C(=O)NO)ccc1OC[C@H](Cc1c[nH]c2ccccc12)NC(=O)OC(C)(C)C`: at Histone deacetylase, the IC50 is 0.65 µM.

The compound `COc1cc(/C=C/C(=O)NO)ccc1OC[C@H](Cc1c[nH]c2ccccc12)NC(=O)[C@H](Cc1ccc(O)cc1)NC(=O)OC(C)(C)C` returned an IC50 at Histone deacetylase of 0.32 µM.

`COc1cc(/C=C/C(=O)NO)ccc1OC[C@H](Cc1c[nH]c2ccccc12)NC(=O)C1CCN(C(=O)OC(C)(C)C)CC1` showed an IC50 against Histone deacetylase of 1.12 µM.

For `COc1cc(/C=C/C(=O)NO)ccc1OC[C@H](Cc1c[nH]c2ccccc12)NC(=O)[C@H](CCSC)NC(=O)OC(C)(C)C`, the IC50 against Histone deacetylase was determined as 0.18 µM; with HCT-116, 5.9 µM; with MDA-MB-231 [6], 6.8 µM; with A549, 1.6 µM; in series [7], 4.4 µM; with PC-3 it was 5.8 µM. Also, half-maximal inhibition with U-937 [9] (IC50) required 2.2 µM.

For the compound `COc1cc(/C=C/C(=O)NO)ccc1OC[C@H](Cc1c[nH]c2ccccc12)NC(=O)[C@@H](NC(=O)OC(C)(C)C)C(C)C`, the IC50 against Histone deacetylase was 0.43 µM.

For `COc1cc(/C=C/C(=O)NO)ccc1OC[C@H](Cc1c[nH]c2ccccc12)NS(=O)(=O)c1ccc(F)cc1`, on Histone deacetylase, the IC50 amounted to 1.06 µM.

`CC1(C)CCC(C)(C)c2cc(NC(=O)c3ccc(C(=O)O)cc3)ccc21` [TAMIBAROTENE]: the Activity in the series on U-937 [10] was determined as 85%. Further, the inhibition in vivo at 20 mg/kg/day in the series on U-937 [11] was 33%.

With `COc1cc(/C=C/C(=O)NO)ccc1OC[C@H](Cc1c[nH]c2ccccc12)NC(=O)CNC(=O)OC(C)(C)C`, the IC50 is 0.17 µM against Histone deacetylase; 6 µM in the series on HCT-116; 7.2 µM in the series with MDA-MB-231 [6]; 11.8 µM with A549; 29.2 µM in [7]; 10.5 µM in the series with PC-3. Besides, the half-maximal inhibitory concentration (IC50) in the series with U-937 [9] stood at 3.1 µM.

On Histone deacetylase, `COc1cc(/C=C/C(=O)NO)ccc1OC[C@H](Cc1c[nH]c2ccccc12)NC(=O)[C@H](Cc1ccccc1)NC(=O)OC(C)(C)C` displayed an IC50 of 0.62 µM.

Compound `COc1cc(/C=C/C(=O)NO)ccc1OC[C@H](Cc1c[nH]c2ccccc12)NS(=O)(=O)c1ccc(Cl)cc1` gave an IC50 at Histone deacetylase of 1.47 µM.

`COc1cc(/C=C/C(=O)NO)ccc1OC[C@H](Cc1c[nH]c2ccccc12)NC(=O)[C@H](C)NC(=O)OC(C)(C)C`: the IC50 at Histone deacetylase came out at 0.16 µM; in the series with HCT-116, 3.8 µM; in the series on MDA-MB-231 [6] it was 4.5 µM; in the series with A549 it was 4.2 µM; in series [7], 25.1 µM; with PC-3, 10.4 µM. In addition, inhibition with U-937 [9] was half-maximal at 2.2 µM (IC50).

For the compound `COc1cc(/C=C/C(=O)NO)ccc1OC[C@H](Cc1c[nH]c2ccccc12)NC(=O)[C@H](CO)NC(=O)OC(C)(C)C`, the IC50 against Histone deacetylase was 0.14 µM; in the series on HCT-116 it was 9.4 µM; in the series on MDA-MB-231 [6] it was 11.7 µM; in the series with A549, 13.5 µM; in series [7], 9.5 µM; with PC-3, 8.2 µM. Half-maximal inhibition in the series with U-937 [9] (IC50) was put at 3.9 µM.

Take `CC[C@H](C)[C@H](NC(=O)OC(C)(C)C)C(=O)N[C@H](COc1ccc(/C=C/C(=O)NO)cc1OC)Cc1c[nH]c2ccccc12`: at Histone deacetylase, the IC50 amounted to 0.38 µM.

`COc1cc(/C=C/C(=O)NO)ccc1OC[C@H](Cc1c[nH]c2ccccc12)NS(=O)(=O)c1ccc(NC(C)=O)cc1`: the IC50 at Histone deacetylase came to 0.71 µM.

As to `COc1cc(/C=C/C(=O)NO)ccc1OC[C@H](Cc1c[nH]c2ccccc12)NC(=O)[C@@H]1CCCN1C(=O)OC(C)(C)C`, the IC50 against Histone deacetylase was determined as 0.43 µM.

As to `COc1cc(CCC(=O)NO)ccc1OC[C@H](Cc1c[nH]c2ccccc12)NC(=O)OC(C)(C)C`, the IC50 against Histone deacetylase came to 2.09 µM.

In the case of `O=C(CCCCCCC(=O)Nc1ccccc1)NO` [VORINOSTAT], the values for the IC50 (in series [7]; in the series on U-937 [9]) were 12.7 µM and 2.3 µM, respectively.

At Histone deacetylase, `COc1cc(/C=C/C(=O)NO)ccc1OC[C@H](Cc1c[nH]c2ccccc12)NC(=O)[C@@H]1CC2(CN1C(=O)OC(C)(C)C)SCCS2` had an IC50 of 0.8 µM.

`COc1cc(/C=C/C(=O)NO)ccc1OC[C@H](Cc1c[nH]c2ccccc12)NC(=O)[C@H](CC(C)C)NC(=O)OC(C)(C)C` gave an IC50 against Histone deacetylase of 0.57 µM.
